According to ChEMBL document CHEMBL1146375, “Synthetic studies on novel benzimidazolopeptides with antimicrobial, cytotoxic and anthelmintic potential” (2007):
≈ marks a conversion by molar mass, not a printed value. Residues, ends and D or L forms follow the SMILES beside them. *: point of attachment. X2 = O=C(c1cc(-c2nc3ccc([N+](=O)[O-])cc3[nH]2)ccc1O)*

Tests used:
Bacillus subtilis [1] = assay: Antibacterial activity against Bacillus subtilis NCIM 2063 after 18 hrs by disc diffusion method; format: functional
Outline: (§1)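 Modified Kirby-Bauer disc diffusion. Plates inoculated with spore suspension (about 6 × 10⁴ spores mL^-1). Sterile 6 mm paper discs carried test samples at 10 mg mL^-1; ciprofloxacin disc as reference, DMF disc as negative control. Plates held 18 h at 37 °C. Inhibition zone diameters (mm) averaged over triplicate sets.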

Staphylococcus aureus [2] = assay: Antibacterial activity against Staphylococcus aureus NCIM 2079 after 18 hrs by disc diffusion method; format: functional; outline: as §1
Pseudomonas aeruginosa [3] = assay: Antibacterial activity against Pseudomonas aeruginosa NCIM 2034 after 18 hrs by disc diffusion method; format: functional; outline: as §1
Escherichia coli [4] = assay: Antibacterial activity against Escherichia coli NCIM 2065 after 18 hrs by disc diffusion method; format: functional; outline: as §1
Candida albicans [5] = assay: Antifungal activity against Candida albicans MUCC 29 after 48 hrs by disc diffusion method; format: functional
Outline: (§2)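 Agar well diffusion on plates inoculated with spore suspension in normal saline from cultures on Sabouraud's broth. Wells punched and loaded with test samples or griseofulvin at 10 mg mL^-1, with DMSO as negative control. Incubated 48 h at 37 °C.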

Microsporum audouinii [6] = assay: Antifungal activity against Microsporum audouinii MUCC 545 after 48 hrs by disc diffusion method; format: functional; outline: as §2
Trichophyton benhamiae [7] = assay: Antifungal activity against Trichophyton mentagrophytes MUCC 665 after 48 hrs by disc diffusion method; format: functional, Arthroderma benhamiae; outline: as §2
Aspergillus niger = assay: Antifungal activity against Aspergillus niger MUCC 177 after 48 hrs by disc diffusion method; format: functional; outline: as §2
Bacillus subtilis [8] = assay: Antibacterial activity against Bacillus subtilis NCIM 2063 after 18 hrs by tube dilution method; format: functional; details: NCIM 2063, 18 h
Outline: (§3)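 Tube dilution MIC. Stock diluted in sterile broth to seven concentrations from 200 to 3.1 […]. Each tube inoculated with one loopful of test bacterium and incubated 18 h at 37 °C. MIC read from presence or absence of growth.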

Staphylococcus aureus [9] = assay: Antibacterial activity against Staphylococcus aureus NCIM 2079 after 18 hrs by tube dilution method; format: functional; details: NCIM 2079, 18 h; outline: as §3
Pseudomonas aeruginosa [10] = assay: Antibacterial activity against Pseudomonas aeruginosa NCIM 2034 after 18 hrs by tube dilution method; format: functional; details: NCIM 2034, 18 h; outline: as §3
Escherichia coli [11] = assay: Antibacterial activity against Escherichia coli NCIM 2065 after 18 hrs by tube dilution method; format: functional; details: NCIM 2065, 18 h
Candida albicans [12] = assay: Antifungal activity against Candida albicans MUCC 29 after 48 hrs by tube dilution method; format: functional
Outline: (§4)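 Tube dilution MIC as for bacteria (seven concentrations, 200–3.1 […]), with DMSO in place of DMF. Tubes inoculated with fungal culture and incubated 48 h at 37 °C. MIC read from presence or absence of growth.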

Microsporum audouinii [13] = assay: Antifungal activity against Microsporum audouinii MUCC 545 after 48 hrs by tube dilution method; format: functional; outline: as §4
Trichophyton benhamiae [14] = assay: Antifungal activity against Trichophyton mentagrophytes MUCC 665 after 48 hrs by tube dilution method; format: functional, Arthroderma benhamiae; outline: as §4
Eudrilus [15] = assay: Anthelmintic activity against Eudrilus sp. assessed as mean paralyzing time; format: functional
Outline: (§5)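 Earthworms exposed to test suspensions at 2 mg mL^-1 (0.2% w/v), made by triturating compound with Tween 80 (0.5%) and distilled water, then mechanically stirred 30 min. Mebendazole suspension prepared alike as reference. Paralysis and death times recorded; death confirmed by no movement in 50 °C water. Means from triplicate sets.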

Eudrilus [16] = assay: Anthelmintic activity against Eudrilus sp. assessed as mean death time; format: functional
Outline: (§6)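 Earthworms exposed to test suspensions at 2 mg mL−1, prepared by triturating compound with Tween 80 (0.5%) and distilled water, stirring 30 min, then diluting to 0.2% w/v. Mebendazole suspension was made the same way. Death was confirmed by moving worms into 50 °C warm water and looking for movement. Mean death time (min) taken from triplicate sets.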

[17] = Growth inhibition of DLA cells at 500 ug/mL after 3 hrs; format: functional; details: Mus musculus
Outline: (§7)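 DLA and EAC cells passaged intraperitoneally in albino mice, harvested after 15–20 days and adjusted to 1 × 10⁶ cells/mL. Dilutions in Dulbecco's medium (500–31.25, some down to 3.91 µg/mL; 5-FU reference) mixed 1:1 with cells and held 3 h at 37 °C. Trypan blue exclusion gave % growth inhibition; CTC50 by graphical extrapolation.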

[18] = Growth inhibition of DLA cells at 250 ug/mL after 3 hrs; format: functional; details: Mus musculus; outline: as §7
[19] = Growth inhibition of DLA cells at 125 ug/mL after 3 hrs; format: functional; details: Mus musculus; outline: as §7
[20] = Growth inhibition of DLA cells at 62.5 ug/mL after 3 hrs; format: functional; details: Mus musculus; outline: as §7
[21] = Growth inhibition of DLA cells at 31.25 ug/mL after 3 hrs; format: functional; details: Mus musculus; outline: as §7
[22] = Growth inhibition of DLA cells after 3 hrs; format: functional; details: Mus musculus; outline: as §7
[23] = Growth inhibition of EAC cells at 500 ug/mL after 3 hrs; format: functional; details: Mus musculus, Ehrlich; outline: as §7
[24] = Growth inhibition of EAC cells at 250 ug/mL after 3 hrs; format: functional; details: Mus musculus, Ehrlich; outline: as §7
[25] = Growth inhibition of EAC cells at 125 ug/mL after 3 hrs; format: functional; details: Mus musculus, Ehrlich; outline: as §7
[26] = Growth inhibition of EAC cells at 62.5 ug/mL after 3 hrs; format: functional; details: Mus musculus, Ehrlich; outline: as §7
[27] = Growth inhibition of EAC cells at 31.25 ug/mL after 3 hrs; format: functional; details: Mus musculus, Ehrlich; outline: as §7
[28] = Growth inhibition of EAC cells after 3 hrs; format: functional; details: Mus musculus, Ehrlich; outline: as §7
[29] = Anthelmintic activity against Megascoplex konkanensis ICARBC 211 assessed as mean paralyzing time; format: functional; outline: as §5
[30] = Anthelmintic activity against Megascoplex konkanensis ICARBC 211 assessed as mean death time; format: functional; outline: as §5
Pontoscolex corethrurus [31] = assay: Anthelmintic activity against Pontoscolex corethrurus ICARBC 408 assessed as mean paralyzing time; format: functional; outline: as §5
Pontoscolex corethrurus [32] = assay: Anthelmintic activity against Pontoscolex corethrurus ICARBC 408 assessed as mean death time; format: functional; outline: as §6

| Structure (SMILES) | inhibition zone (IZ) (Bacillus subtilis [1]) | inhibition zone (IZ) (Staphylococcus aureus [2]) | inhibition zone (IZ) (Pseudomonas aeruginosa [3]) | inhibition zone (IZ) (Escherichia coli [4]) | inhibition zone (IZ) (Candida albicans [5]) | inhibition zone (IZ) (Microsporum audouinii [6]) | inhibition zone (IZ) (Trichophyton benhamiae [7]) | inhibition zone (IZ) (Aspergillus niger) | MIC (Bacillus subtilis [8]) | MIC (Staphylococcus aureus [9]) | MIC (Pseudomonas aeruginosa [10]) | MIC (Escherichia coli [11]) | MIC (Candida albicans [12]) | MIC (Microsporum audouinii [13]) | MIC (Trichophyton benhamiae [14]) | Time (Eudrilus [15]) | Time (Eudrilus [16]) | inhibition at 500 µg/mL [17] | inhibition at 250 µg/mL [18] | inhibition at 125 µg/mL [19] | further results |
| --- | --- | --- | --- | --- | --- | --- | --- | --- | --- | --- | --- | --- | --- | --- | --- | --- | --- | --- | --- | --- | --- |
| Cc1cc2nc(-c3ccc(C(=O)N[C@@H](Cc4cnc[nH]4)C(=O)N[C@@H](Cc4ccc(O)cc4)C(=O)O)cc3)[nH]c2cc1C | 13 mm | 11 mm | 23 mm | 17 mm | 17 mm | 10 mm | 16 mm | 17 mm | 6 µg/mL (≈ 10.6 µM) | 12.5 µg/mL (≈ 22.1 µM) | 12.5 µg/mL (≈ 22.1 µM) | 25 µg/mL (≈ 44.1 µM) | 12.5 µg/mL (≈ 22.1 µM) | 25 µg/mL (≈ 44.1 µM) | 6 µg/mL (≈ 10.6 µM) | 13.44 min | 23.08 min | 26.3% | 18.4% | 21% | inhibition at 62.5 µg/mL [20]: 10.5%; inhibition at 31.25 µg/mL [21]: 13.2%; CC50 [22]: > 883 µM; inhibition at 500 µg/mL [23]: 10.7%; inhibition at 250 µg/mL [24]: 7.14%; inhibition at 125 µg/mL [25]: 7.14%; inhibition at 62.5 µg/mL [26]: 3.57%; inhibition at 31.25 µg/mL [27]: 3.57%; CC50 [28]: > 883 µM; TIME [29]: 0.226 h; TIME [30]: 0.37 h; Time (Pontoscolex corethrurus [31]): 17.47 min; Time (Pontoscolex corethrurus [32]): 29.02 min |
| COC(=O)[C@H](CCCNC(=N)N[N+](=O)[O-])NC(=O)[C@@H]1CCCN1C(=O)c1cc(I)c(-c2nc3cc(C)c(C)cc3[nH]2)c(I)c1 | 17 mm | 12 mm | 27 mm | 18 mm | 23 mm | 10 mm | 12 mm | 14 mm | 6 µg/mL (≈ 7.23 µM) | 12.5 µg/mL (≈ 15.1 µM) | 6 µg/mL (≈ 7.23 µM) | 12.5 µg/mL (≈ 15.1 µM) | 6 µg/mL (≈ 7.23 µM) | 25 µg/mL (≈ 30.1 µM) | 6 µg/mL (≈ 7.23 µM) | 19.43 min | 30.02 min | 84.2% | 68.4% | 52.6% | inhibition at 62.5 µg/mL [20]: 28.9%; inhibition at 31.25 µg/mL [21]: 15.8%; CC50 [22]: 114 µM; inhibition at 500 µg/mL [23]: 100%; inhibition at 250 µg/mL [24]: 100%; inhibition at 125 µg/mL [25]: 100%; inhibition at 62.5 µg/mL [26]: 35.7%; inhibition at 31.25 µg/mL [27]: 21.4%; CC50 [28]: 84.3 µM; TIME [29]: 0.299 h; TIME [30]: 0.439 h; Time (Pontoscolex corethrurus [31]): 22.77 min; Time (Pontoscolex corethrurus [32]): 34.45 min |
| COC(=O)CNC(=O)[C@H](CC(C)C)NC(=O)[C@@H]1CCCN1C(=O)[C@H](Cc1cnc[nH]1)NC(=O)c1cc(-c2nc3ccc([N+](=O)[O-])cc3[nH]2)ccc1O (X2-HPLG-OMe) | 14 mm | 10 mm | 24 mm | 14 mm | 20 mm | 12 mm | 15 mm | 17 mm | 6 µg/mL (≈ 8.36 µM) | 12.5 µg/mL (≈ 17.4 µM) | 6 µg/mL (≈ 8.36 µM) | 12.5 µg/mL (≈ 17.4 µM) | 6 µg/mL (≈ 8.36 µM) | 6 µg/mL (≈ 8.36 µM) | 6 µg/mL (≈ 8.36 µM) | 11.23 min | 20.33 min | 39.5% | 31.6% | 23.7% | inhibition at 62.5 µg/mL [20]: 15.8%; inhibition at 31.25 µg/mL [21]: 28.7%; CC50 [22]: > 697 µM; inhibition at 500 µg/mL [23]: 28.7%; inhibition at 250 µg/mL [24]: 21.4%; inhibition at 125 µg/mL [25]: 10.7%; inhibition at 62.5 µg/mL [26]: 7.14%; inhibition at 31.25 µg/mL [27]: 3.57%; CC50 [28]: > 697 µM; TIME [29]: 0.188 h; TIME [30]: 0.334 h; Time (Pontoscolex corethrurus [31]): 13.76 min; Time (Pontoscolex corethrurus [32]): 21.72 min |
